The values below come from article PMC9134258 (ACS Omega, 2022).

Bounds are passed on as bounds.

In one test the test system is Ba/F3 NPM/ALK cells. The test is described as follows: Ba/F3 NPM/ALK cell proliferation. The following applies: read-out: IC50 Ba/F3 NPM/ALK. Format: cell-based. In short, it runs like this:
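Ba/F3 cells stably expressing NPM/ALK variants were made by electroporation, selected with G418 (1 mg/mL), then selected again by IL3 withdrawal. Proliferation was measured by [3H]-thymidine incorporation across a dose range of test compound. IC50 was obtained by nonlinear regression of normalized data.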

The next test has as its system Ba/F3-parental cells. The experiment in a line: Parental IL3-dependent Ba/F3 cell proliferation. The class given is cell-based. The following applies: Mus musculus, BaF3, read-out: IC50 Ba/F3-parental. The method in brief: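 Cell growth was read by [3H]-thymidine incorporation across a dose range of test compound. IC50 values come from nonlinear regression curve fitting of normalized data.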

The target in test [1] is recombinant ALK kinase domain (aa 1073–1410) (Homo sapiens, UniProt Q9UM73). The test is described as follows: ELISA-based in vitro kinase assay, recombinant ALK. Format: biochemical. The following applies: 300 μM ATP. The method in brief:
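Purified recombinant ALK kinase domain (aa 1073–1410), wild type or L1196M, was incubated with test compound and Mg++-ATP, then loaded onto peptide substrate-coated wells. Reaction ran at 30 °C for 20 min. After washing, phosphopeptide was quantified with anti-phosphotyrosine antibody PY20. IC50 came from nonlinear regression of normalized data. Inhibition mode was assessed from dose–response curves at increasing ATP concentrations.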
Background: In an ELISA, binding on a coated surface is turned into a signal by an enzyme label.

Chain of recombinant ALK kinase domain (aa 1073–1410) (Q9UM73 1073-1410): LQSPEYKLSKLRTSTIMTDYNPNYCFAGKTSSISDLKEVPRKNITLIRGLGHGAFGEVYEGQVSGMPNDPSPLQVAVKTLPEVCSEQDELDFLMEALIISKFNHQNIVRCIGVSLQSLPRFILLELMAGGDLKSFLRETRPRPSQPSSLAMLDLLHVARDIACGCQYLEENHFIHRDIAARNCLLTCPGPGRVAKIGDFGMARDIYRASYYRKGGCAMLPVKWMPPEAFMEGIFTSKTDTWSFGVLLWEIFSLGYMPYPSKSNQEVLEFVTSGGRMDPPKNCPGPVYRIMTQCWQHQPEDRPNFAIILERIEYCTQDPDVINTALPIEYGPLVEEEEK

Take `COc1ccc(-c2ccc3[nH]c4ncc(C=Cc5ccccc5)cc4c3c2)cc1` [Compound 102]: the IC50 in the test on Ba/F3 NPM/ALK cells was 2.8 µM; in the test with Ba/F3-parental cells, above 10 µM. For `CCCC#Cc1ccc2c(n1)[nH]c1ccccc12` [Compound 34], the “IC50 ALK” value in test [1] (Table 2, 2,6-substituted compounds) is “inactive”. `Clc1cnc2[nH]c3ccc(-c4ccc(N5CCOCC5)cn4)cc3c2c1` [Compound 67]: the “IC50 ALK” value in test [1] (Table 3, 3-chloro-6-substituted compounds) is “inactive”.
